From ChEMBL document CHEMBL1141572, “N-substituted 3-acetyltetramic acid derivatives as antibacterial agents” (J Med Chem, 2008)
In brackets after ≈: the same amount, converted by molar mass.

Columns and labels:
Cutibacterium acnes = assay: Antibacterial activity against Propionibacterium acnes ATCC 6919 by micro-broth dilution method; type: functional
[1] = test system: Mycobacterium tuberculosis; assay: Antimycobacterial activity against Mycobacterium tuberculosis H37Rv after 7 days by micro-broth dilution method; type: functional; details: 168 h
Enterococcus faecalis = assay: Antibacterial activity against Enterococcus faecalis ATCC 33186 by microbroth dilution method; type: functional
Escherichia coli = assay: Antibacterial activity against Escherichia coli by micro-broth dilution method; type: functional
Vero = assay: Cytotoxicity against african green monkey Vero cells after 72 hrs by MTT proliferation assay; type: cell-based; details: Chlorocebus sabaeus
Summary of the method: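 IC50 is taken as the concentration that lowers Vero kidney cell viability by 50%.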

Staphylococcus aureus [2] = assay: Antibacterial activity against methicillin-resistant Staphylococcus aureus ATCC 33591 by micro-broth dilution method; type: functional
Streptococcus pneumoniae = assay: Antibacterial activity against Streptococcus pneumoniae DAW30 by micro-broth dilution method; type: functional
[3] = Selectivity index, ratio of IC50 for african green monkey Vero cells to MIC for methicillin- sensitive Staphylococcus aureus 8325 ATCC 35556; type: functional
Summary of the method: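 Selectivity index is calculated as the Vero cell cytotoxic IC50 divided by the MIC against the wild-type, drug-sensitive, methicillin-sensitive S. aureus 8325 (ATCC 35556).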

Staphylococcus aureus [4] = assay: Antibacterial activity against methicillin-sensitive Staphylococcus aureus 8325 ATCC 35556 by micro-broth dilution method; type: functional
Bacillus anthracis = assay: Antibacterial activity against Bacillus anthracis Sterne 34F2 by micro-broth dilution method; type: functional
Pseudomonas aeruginosa = assay: Antibacterial activity against Pseudomonas aeruginosa by micro-broth dilution method; type: functional
Bacillus subtilis = assay: Antibacterial activity against Bacillus subtilis ATCC 23857 by microbroth dilution method; type: functional
Streptococcus pyogenes = assay: Antibacterial activity against Streptococcus pyogenes ATCC 700294 by micro-broth dilution method; type: functional

| Structure (SMILES) | MIC (Cutibacterium acnes) [µg/mL] | MIC [1] [µg/mL] | MIC (Enterococcus faecalis) [µg/mL] | MIC (Escherichia coli) [µg/mL] | IC50 (Vero) [µg/mL] | MIC (Staphylococcus aureus [2]) [µg/mL] | MIC (Streptococcus pneumoniae) [µg/mL] | Ratio [3] | MIC (Staphylococcus aureus [4]) [µg/mL] | MIC (Bacillus anthracis) [µg/mL] | MIC (Pseudomonas aeruginosa) [µg/mL] | MIC (Bacillus subtilis) [µg/mL] | MIC (Streptococcus pyogenes) [µg/mL] |
| --- | --- | --- | --- | --- | --- | --- | --- | --- | --- | --- | --- | --- | --- |
| C/C(O)=C1\C(=O)[C@H](CC(C)C)N(Cc2ccc(F)cc2)C1=O | 6.25 (≈ 20.5 µM) | 100 (≈ 327 µM) | 50 (≈ 164 µM) | > 200 | 27.8 (≈ 91 µM) | 25 (≈ 81.9 µM) | 50 (≈ 164 µM) | 2.2 | 12.5 (≈ 40.9 µM) | 12.5 (≈ 40.9 µM) | > 200 | 25 (≈ 81.9 µM) | 100 (≈ 327 µM) |
| CCCCN1C(=O)/C(=C(/C)O)C(=O)[C@@H]1CC(C)C | 0.8 (≈ 3.16 µM) | 100 (≈ 395 µM) | 1.6 (≈ 6.32 µM) | > 200 | 254 (≈ 1000 µM) | 6.25 (≈ 24.7 µM) | 100 (≈ 395 µM) | 81.4 | 3.12 (≈ 12.3 µM) | 12.5 (≈ 49.3 µM) | > 200 | 6.25 (≈ 24.7 µM) | > 200 |
| C/C(O)=C1\C(=O)[C@H](CC(C)C)N(CC2=CCC3CC2C3(C)C)C1=O (some centres not stated) | 0.8 (≈ 2.41 µM) | 100 (≈ 302 µM) | 1.6 (≈ 4.83 µM) | > 200 | 35.4 (≈ 107 µM) | 1.6 (≈ 4.83 µM) | 50 (≈ 151 µM) | 22.1 | 1.6 (≈ 4.83 µM) | 0.8 (≈ 2.41 µM) | > 200 | 1.6 (≈ 4.83 µM) | 25 (≈ 75.4 µM) |
| C/C(O)=C1\C(=O)[C@@H](Cc2ccccc2)N(Cc2ccccc2)C1=O | 25 (≈ 77.8 µM) | > 200 | 100 (≈ 311 µM) | > 200 | 80.6 (≈ 251 µM) | 25 (≈ 77.8 µM) | 50 (≈ 156 µM) | 3.2 | 25 (≈ 77.8 µM) | 25 (≈ 77.8 µM) | > 200 | 25 (≈ 77.8 µM) | 200 (≈ 622 µM) |
| CC(C)=CCCC(C)CCN1C(=O)/C(=C(/C)O)C(=O)[C@@H]1CC(C)C (some centres not stated) | 0.4 (≈ 1.19 µM) | 200 (≈ 596 µM) | 0.8 (≈ 2.38 µM) | > 200 | 7.3 (≈ 21.8 µM) | 0.8 (≈ 2.38 µM) | 3.25 (≈ 9.69 µM) | 18.3 | 0.4 (≈ 1.19 µM) | 0.4 (≈ 1.19 µM) | > 200 | 0.8 (≈ 2.38 µM) | 25 (≈ 74.5 µM) |
| COc1cccc(CN2C(=O)/C(=C(/C)O)C(=O)[C@@H]2CC(C)C)c1 | 12.5 (≈ 39.4 µM) | 100 (≈ 315 µM) | 100 (≈ 315 µM) | > 200 | 40 (≈ 126 µM) | 25 (≈ 78.8 µM) | 50 (≈ 158 µM) | 3.2 | 12.5 (≈ 39.4 µM) | 25 (≈ 78.8 µM) | > 200 | 25 (≈ 78.8 µM) | 200 (≈ 630 µM) |
| CCCCCCCCCCN1C(=O)/C(=C(/C)O)C(=O)[C@@H]1Cc1ccccc1 | 0.4 (≈ 1.08 µM) | 50 (≈ 135 µM) | 0.8 (≈ 2.15 µM) | > 200 | 21.1 (≈ 56.8 µM) | 0.8 (≈ 2.15 µM) | 12.5 (≈ 33.6 µM) | 105.5 | 0.2 (≈ 0.538 µM) | 0.2 (≈ 0.538 µM) | > 200 | 0.4 (≈ 1.08 µM) | 50 (≈ 135 µM) |
| CCCCCCCCCCN1C(=O)/C(=C(/C)O)C(=O)[C@@H]1CC(C)C | 0.8 (≈ 2.37 µM) | 12.5 (≈ 37 µM) | 1.6 (≈ 4.74 µM) | > 200 | 14.7 (≈ 43.6 µM) | 0.8 (≈ 2.37 µM) | 6.25 (≈ 18.5 µM) | 36.8 | 0.4 (≈ 1.19 µM) | 0.8 (≈ 2.37 µM) | > 200 | 0.8 (≈ 2.37 µM) | 50 (≈ 148 µM) |
| CCCCCCCCCCN1C(=O)/C(=C(/C)O)C(=O)[C@H]1CC(C)C | 0.8 (≈ 2.37 µM) | 25 (≈ 74.1 µM) | 1.6 (≈ 4.74 µM) | > 200 | 6.3 (≈ 18.7 µM) | 0.8 (≈ 2.37 µM) | 6.25 (≈ 18.5 µM) | 15.8 | 0.4 (≈ 1.19 µM) | 0.8 (≈ 2.37 µM) | > 200 | 0.8 (≈ 2.37 µM) | 50 (≈ 148 µM) |
| CCCCCCCCCCN1C(=O)/C(=C(/C)O)C(=O)[C@@H]1C(C)C | 0.4 (≈ 1.24 µM) | 12.5 (≈ 38.6 µM) | 0.8 (≈ 2.47 µM) | > 200 | 7 (≈ 21.6 µM) | 0.8 (≈ 2.47 µM) | 6.25 (≈ 19.3 µM) | 8.8 | 0.8 (≈ 2.47 µM) | 0.8 (≈ 2.47 µM) | > 200 | 0.4 (≈ 1.24 µM) | 25 (≈ 77.3 µM) |
| CCC(C)[C@H]1C(=O)/C(=C(\C)O)C(=O)N1Cc1ccccc1 (some centres not stated) | 6.25 (≈ 21.7 µM) | 50 (≈ 174 µM) | 6.25 (≈ 21.7 µM) | > 200 | 26.3 (≈ 91.5 µM) | 6.25 (≈ 21.7 µM) | 50 (≈ 174 µM) | 4.2 | 6.25 (≈ 21.7 µM) | 3.12 (≈ 10.9 µM) | > 200 | 25 (≈ 87 µM) | > 200 |
| C/C(O)=C1\C(=O)[C@H](CC(C)C)N(Cc2ccc(-c3ccccc3)cc2)C1=O | 0.2 (≈ 0.55 µM) | 50 (≈ 138 µM) | 0.8 (≈ 2.2 µM) | > 200 | 19.7 (≈ 54.2 µM) | 0.8 (≈ 2.2 µM) | 12.5 (≈ 34.4 µM) | 98.5 | 0.2 (≈ 0.55 µM) | 0.4 (≈ 1.1 µM) | > 200 | 0.4 (≈ 1.1 µM) | 25 (≈ 68.8 µM) |
| C/C(O)=C1\C(=O)[C@@H](CC(C)C)N(Cc2ccc(F)cc2)C1=O | 12.5 (≈ 40.9 µM) | 100 (≈ 327 µM) | 50 (≈ 164 µM) | > 200 | 35.3 (≈ 116 µM) | 12.5 (≈ 40.9 µM) | 25 (≈ 81.9 µM) | 2.8 | 12.5 (≈ 40.9 µM) | 12.5 (≈ 40.9 µM) | > 200 | 12.5 (≈ 40.9 µM) | 100 (≈ 327 µM) |
| C/C(O)=C1\C(=O)[C@H](Cc2ccccc2)N(Cc2ccccc2)C1=O | 12.5 (≈ 38.9 µM) | > 200 | 100 (≈ 311 µM) | > 200 | 75.7 (≈ 236 µM) | 25 (≈ 77.8 µM) | 100 (≈ 311 µM) | 6.1 | 12.5 (≈ 38.9 µM) | 25 (≈ 77.8 µM) | > 200 | 25 (≈ 77.8 µM) | > 200 |
